Screens from PubChem.
In the library only some 1.6% were active in any assay of this set; here they are far more common.
RAD54 branch: inhibitors of human RAD54 branch migration, primary screen, biochemical, fluorescence, single point; DNA repair and recombination protein RAD54-like (Homo sapiens), Q92698; RAD54 Holliday junction branch migration, FAM/BHQ fluorescence; inhibition, % at 10.4 µM; hit rate 0.14% among 360,000;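 active = mean normalized replicate activity at least 40 and at least half of replicates scoring 40 or more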;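 note: inhibitors cause a drop in the FAM fluorescence signal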
Apaf1 inhib: inhibitors of human Apaf-1 apoptosome, primary screen, biochemical, DEVD-Rh110 fluorescence, uHTS; Apoptotic protease-activating factor 1 (Homo sapiens), O14727; reconstituted apoptosome caspase-3 activity; inhibition, % at 20 µM; hit rate 0.71% among 330,000; AID 489030, 2010; active = inhibition of at least 40% at 20 µM
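Material: cell-free apoptosome with Apaf-1, procaspase-3 and caspase-9; Buffer or medium: Hepes pH 7.5 with detergent and BSA; Reagent: cytochrome c trigger plus (Z-DEVD)2-Rh110 caspase-3 substrate; Times: compound with Apaf-1, dATP, procaspase-3 30 min, then 50 min reaction, room temperature; Technique: Rh110 fluorescence intensity.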
UBC13 polyUb: UBC13 polyubiquitin chain formation inhibitors, primary screen, biochemical, TR-FRET, uHTS | Ubiquitin-conjugating enzyme E2 N (Homo sapiens), P61088 | inhibition, % at 20 µM | hit rate 0.47% among 330,000 | AID 485273, 2010; in the data active = inhibition above about 45%, passing the limit was not always enough
RAD52 inh: RAD52 DNA annealing inhibitors, primary screen, biochemical, FRET, single point, set 2 | hit rate 0.46% among 360,000 | DNA repair protein RAD52 homolog (Homo sapiens), P43351 | inhibition, % at 18.7 µM | recombinant RAD52 DNA annealing, FRET fluorescence;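 active = every replicate showing at least 50% inhibition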
Neddylation inh: inhibitors of cullin neddylation, primary screen, biochemical, TR-FRET, uHTS, NAE and Ubc12 | AID 651699, 2012 | calls only at 25 µM | NEDD8-conjugating enzyme Ubc12 (Homo sapiens) + NEDD8-activating enzyme E1 regulatory … | hit rate 0.58% among 360,000; in the data active = inhibition above about 36%
FID counter: compounds displacing fluorescent DNA intercalator, primary screen, artefact control for HCV NS3 helicase inhibitor project, biochemical, FID fluorescence. DNA fluorescent intercalator displacement. inhibition, % at 7.9 µM. hit rate 0.17% among 290,000; in the data active = inhibition above about 37%;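 note: higher means more ethidium bromide displaced from hairpin DNA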
Apaf-1 inh conf: Apaf-1 inhibitors, single-dose retest, confirmation, biochemical, fluorescence, DEVD-Rh110, 20 µM; shares compounds with Apaf1 inhib; inhibition, % at 20 µM; hit rate 25% among 1,800; reconstituted apoptosome, caspase-3 DEVD-Rh110 fluorescence;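 active = mean inhibition of at least 40% at 20 µM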
Rh110 quench: Rh110 fluorescence interference by putative Apaf-1 inhibitors, confirmation, artefact control for Apaf-1 inhibitor project, biochemical, 20 µM; quenched caspase reaction; activation (fluorescence interference), % at 20 µM; AID 504615, 2011; shares compounds with Apaf1 inhib; 1,800 tested, under 10 active;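 active = signal rise of 40% or more at 20 µM, treated as a fluorescence artifact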
Apaf1 inh interf: fluorescence interference of Apaf-1 inhibitor hits, dose response, artefact control for Apaf-1 inhibitor project; shares compounds with Apaf1 inhib; IC50, µM; 460 tested, under 10 active; fluorescence interference counterscreen, Apaf-1 assay format; call rule not given here
A number is an active result; - = inactive; . = no result given; + = active, no number.

SMILES	RAD54 branch	Apaf1 inhib	UBC13 polyUb	RAD52 inh	Neddylation inh	FID counter	Apaf-1 inh conf	Rh110 quench	others
C[C@@H]1CN([C@@H](C)CO)C(=O)c2cc(NC(=O)Cc3cn(C)c4ccccc34)ccc2O[C@H]1CN(C)S(C)(=O)=O	-	.	.	-	.	.	.	.
COC(=O)c1c(N)n(-c2ccc(NC(C)=O)cc2)c2nc3ccccc3nc12	-	48.8	-	.	.	-	-	-
COc1ccc(NC(=O)N(C)C[C@H]2Oc3c(NS(=O)(=O)c4ccc(C)cc4)cccc3C(=O)N([C@H](C)CO)C[C@@H]2C)cc1	-	.	.	-	.	.	.	.
CCS(=O)(=O)c1ccc(N=Nc2ccc(O)c3ncccc23)c(OC)c1	.	-	-	-	-	-	.	.
COc1ccc(NC(=O)N(C)C[C@H]2Oc3ccc(NS(=O)(=O)c4c(C)noc4C)cc3CC(=O)N([C@H](C)CO)C[C@H]2C)cc1	-	.	.	-	.	.	.	.
O=C(O)c1ccc(N2C(=O)/C(=C/c3ccc(-c4ccc([N+](=O)[O-])cc4)o3)C=C2c2ccccc2)cc1	.	51.7	-	.	-	-	-	-
C[C@H](CO)N1C[C@H](C)[C@H](CN(C)Cc2ccc(Oc3ccccc3)cc2)Oc2ccc(NS(=O)(=O)c3ccc(Cl)cc3)cc2C1=O	-	.	.	-	.	.	.	.
Nc1ccc2nc3c(c(Cl)c2c1)CCCC3	-	64	-	-	.	-	-	-
O=C(/C=C/c1ccc(O)cc1)c1ccc(NC2=C(N3CCCCC3)C(=O)c3ccccc3C2=O)cc1	-	76	-	-	-	-	95	-	Apaf1 inh interf=-
CCN(CC)CCOC(=O)c1ccc(NC(=O)CCCN2C(=O)S/C(=C/c3ccc(OC)cc3)C2=S)cc1	-	44	-	.	-	-	-	-
c1csc(-c2nc(NCC3CCCO3)c3ccccc3n2)c1 (stereo not given)	-	-	-	-	-	-	.	.
O=C(NCCc1ccccc1)c1ccccc1SCC(=O)N1CCCC1	-	60	-	-	-	-	-	-
COc1ccc(S(=O)(=O)Nc2ccc3c(c2)C(=O)N([C@@H](C)CO)C[C@@H](C)[C@@H](CN(C)C)OCCCC[C@H](C)O3)cc1	-	.	.	-	.	.	.	.
C=CCN1C=C2C(=O)C(C)(OC(=O)CCC(=O)OC)C(=O)C(Br)=C2C=C1c1ccc(OC)cc1 (stereo not given)	-	67	-	.	-	.	61	-	Apaf1 inh interf=-
Cn1c(CCN2CCCCC2)nc2cc(NC(=O)COc3ccccc3)ccc21	-	53	-	-	-	-	-	-
COc1ccccc1N=Nc1ccc(O)c2ncccc12	-	90	-	-	-	-	-	-
CCCNC(=O)C[C@H]1CC[C@H]2[C@@H](COc3ccc(NC(=O)c4cccc(OC)c4)cc3C(=O)N2C)O1	-	.	.	-	.	.	.	.
C[C@H]1CN([C@@H](C)CO)C(=O)c2cc(NC(=O)Nc3cccc4ccccc34)ccc2O[C@H]1CN(C)Cc1ccc(C(=O)Nc2ccccc2N)cc1	-	.	.	-	.	.	.	.
Cc1noc(C)c1S(=O)(=O)Nc1ccc2c(c1)C(=O)N([C@@H](C)CO)C[C@@H](C)[C@@H](CN(C)Cc1ccccc1)OCCCC[C@@H](C)O2	-	.	.	-	.	.	.	.
C=CCn1c(N)c(C(=O)OC(C)CC)c2nc3ccccc3nc21 (stereo not given)	-	.	.	.	.	-	.	.
Nc1c(C(=O)NCc2ccccc2)c2nc3ccccc3nc2n1-c1ccc2c(c1)OCO2	-	-	-	.	.	-	.	.
COc1ccc(NC(=O)N(C)C[C@H]2OCCCC[C@H](C)Oc3ccc(NS(=O)(=O)c4cccs4)cc3C(=O)N([C@@H](C)CO)C[C@H]2C)cc1	-	.	.	-	.	.	.	.
Cc1[nH]n(-c2ccccc2)c(=O)c1C(C[N+](=O)[O-])c1ccc(F)cc1 (stereo not given)	.	94	-	.	-	-	-	-
COc1ccc(OCCNc2c([N+](=O)[O-])c(=O)oc3ccccc23)cc1	.	73	-	-	-	-	87	-	Apaf1 inh interf=-
CCCCN1C(=N)N([C@@H](CCC)CN2CCC[C@H]2CN2C(N)=NC[C@@H]2Cc2ccccc2)C[C@H]1[C@H](C)CC	-	-	-	-	-	.	.	.
SMILES	RAD54 branch	Apaf1 inhib	UBC13 polyUb	RAD52 inh	Neddylation inh	FID counter	Apaf-1 inh conf	Rh110 quench	others
O=C(O)[C@H]1[C@H](CO)[C@H]2Cn3c(ccc(-c4cncnc4)c3=O)[C@H]2N1C(=O)C1CCCC1	.	.	.	-	.	.	.	.
CCC(=O)N1[C@H](CO)[C@H](c2ccc(-c3ccccc3OC)cc2)[C@@H]1CNC(C)=O	.	.	.	-	.	.	.	.
[N-]=[N+]=NCc1ccccc1C[C@]1(C(N)=O)N=C(c2ccc(OCCCO)cc2)O[C@H]1c1ccccc1	-	.	.	-	.	.	.	.
CC(C)(C)C(=O)[C@@H]1[C@@H]2C(=O)N(C3CCCCC3)C(=O)[C@@H]2[C@H]2c3ccccc3C=CN12	-	64	-	.	-	-	60	-	Apaf1 inh interf=-
COc1ccc(C(c2c(C)[nH]n(-c3ccccc3)c2=O)c2c(C)[nH]n(-c3ccccc3)c2=O)cc1OC	-	97	-	.	-	-	-	-
COc1ccc(-c2ccc(C3[C@H]4CNC[C@@H]3N4C(=O)Nc3ccc(F)cc3)cc2)cc1 (stereo not given in full)	.	.	.	-	.	.	.	.
COc1ccc(NC(=O)NNc2cc(N3CCOCC3)nc(N3CCOCC3)n2)cc1	.	52	-	-	-	-	-	-
Cc1ccc(C(=O)N2CCCN(c3nc4cc5c(cc4cc3C#N)OCO5)CC2)cc1	-	67	-	-	-	-	-	-
CCc1ccc(C2NC(=S)NC3=C2C(=O)CCC3)cc1 (stereo not given)	.	-	-	-	-	-	.	.
CN1CCN(c2ccc(NC(=O)c3ccc(-c4ccc(Br)cc4)o3)cc2)CC1	.	45	-	-	-	43	42	-	Apaf1 inh interf=-
C[C@H]1COC2=C1C(=O)C(=O)c1c2ccc2c1CCCC2(C)C	-	.	.	.	-	-	.	.
C[C@@H]1CN([C@@H](C)CO)C(=O)c2cc(NS(=O)(=O)c3ccc(F)cc3)ccc2O[C@@H](C)CCCCO[C@H]1CN(C)Cc1ccccc1	-	.	.	-	.	.	.	.
O=C(O)CC1S/C(=N/N=C/c2ccc(-c3ccc(Cl)cc3[N+](=O)[O-])o2)NC1=O (stereo not given)	-	52	-	.	-	-	-	-
OCCN=C1CCCc2c1[nH]c1ccc(Cl)cc21	.	-	-	-	-	-	.	.
Cn1ccc2cc3c(cc21)CCN3C(=O)Nc1cccnc1	-	66	-	-	-	.	-	-
